The values that follow come from ChEMBL document CHEMBL4304756, “Second-Generation Tryptamine Derivatives Potently Sensitize Colistin Resistant Bacteria to Colistin” (ACS Med Chem Lett, 2019).

Calls of active or inactive are those of the source. The calls are words filed in the database; no cut-off is given here.

Series [1] relates to Acinetobacter baumannii. Description: Potentiation of colistin-induced antibacterial activity against Acinetobacter baumannii 4106 assessed as reduction in colistin MIC at 15 uM incubated for 16 hrs by broth microdilution method (reference value: 1024 ug/ml). It is filed as functional. The note with it: Acinetobacter baumannii, 4106, 16 h. In general terms: In broth dilution the organism is exposed to a series of concentrations in liquid medium.

The next series relates to Escherichia coli. Description: Potentiation of colistin-induced antibacterial activity against Escherichia coli YD626 harbouring mcr-1 gene assessed as reduction in colistin MIC at 15 uM incubated for 16 hrs by broth microdilution method. In kind it is functional, organism-based. The gist of the method:
(§1)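 For the dose-response, colistin MIC was measured against mcr-1 plasmid-bearing E. coli, K. pneumoniae and A. baumannii while the adjuvant concentration was lowered stepwise (30, 15 μM, down to 5 μM). The aim was to find where the MIC rose above the 2 μg/mL CLSI susceptibility breakpoint.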

Series [2] has as its system Klebsiella pneumoniae. Nature of the series: Potentiation of colistin-induced antibacterial activity against Klebsiella pneumoniae C3 assessed as reduction in colistin MIC at 5 uM incubated for 16 hrs by broth microdilution method (reference value: 512 ug/ml). In kind it is functional. The following applies: C3, 16 h.
The subject of series [3] is Klebsiella pneumoniae. Description: Potentiation of colistin-induced antibacterial activity against Klebsiella pneumoniae C3 assessed as reduction in colistin MIC at 20 uM incubated for 16 hrs by broth microdilution method (reference value: 512 ug/ml). The following applies: C3, 16 h. In kind it is functional. The gist of the method:
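Colistin MIC was measured against chromosomally colistin-resistant strains (K. pneumoniae B9, C3; A. baumannii 4106, among four strains) with adjuvant at fixed levels from 20 μM down to 7.5 μM. Fold reduction was reported against colistin alone, with the CLSI breakpoint taken as ≤2 μg/mL.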

Series [4] concerns Acinetobacter baumannii. Nature of the series: Potentiation of colistin-induced antibacterial activity against Acinetobacter baumannii 3941 assessed as reduction in colistin MIC at 20 uM incubated for 16 hrs by broth microdilution method (reference value: 512 ug/ml). In kind it is functional. The following applies: Acinetobacter baumannii, 3941, 16 h.
Series [5] can be described thus: Cytotoxicity against mouse 4T1 cells assessed as reduction in cell viability incubated for 18 hrs by MTT assay. It is filed as cell-based. The gist of the method: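 4T1 mouse mammary tumor cells exposed to compound for 18 h, alone or together with colistin at 1 μg/mL. Medium then aspirated and replaced with 0.5 mg/mL MTT in culture medium for colorimetric viability read-out. CT50 taken as the concentration giving 50% cell viability.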
(In general: Formazan colour is commonly taken as a measure of viable cells.)

Series [6] deals with Klebsiella pneumoniae. Description: Potentiation of colistin-induced antibacterial activity against Klebsiella pneumoniae B9 assessed as reduction in colistin MIC at 15 uM incubated for 16 hrs by broth microdilution method (reference value: 512 ug/ml). It is filed as functional. The following applies: B9, 16 h.
In series [7] the test system is Klebsiella pneumoniae. Nature of the series: Potentiation of colistin-induced antibacterial activity against Klebsiella pneumoniae C3 assessed as reduction in colistin MIC at 15 uM incubated for 16 hrs by broth microdilution method (reference value: 512 ug/ml). In kind it is functional. The following applies: C3, 16 h.
For series [8], the system named is Klebsiella pneumoniae. Description: Potentiation of colistin-induced antibacterial activity against Klebsiella pneumoniae 2210291 harbouring mcr-1 gene assessed as reduction in colistin MIC at 15 uM incubated for 16 hrs by broth microdilution method. It is filed as functional, organism-based. The method in brief:
as §1

Series [9] concerns Acinetobacter baumannii. Description: Potentiation of colistin-induced antibacterial activity against Acinetobacter baumannii 4106 assessed as reduction in colistin MIC at 10 uM incubated for 16 hrs by broth microdilution method (reference value: 1024 ug/ml). In kind it is functional. The following applies: Acinetobacter baumannii, 4106, 16 h.
Series [10] deals with Klebsiella pneumoniae. Description: Potentiation of colistin-induced antibacterial activity against Klebsiella pneumoniae B9 assessed as reduction in colistin MIC at 20 uM incubated for 16 hrs by broth microdilution method (reference value: 512 ug/ml). The note with it: B9, 16 h. It is filed as functional.
The nature of series [11]: Hemolytic activity in sheep RBC at 200 uM incubated for 1 hr by UV spectrophotometry. The following applies: sheep red blood cells (erythrocytes), read-out: Activity. In kind it is ADME, cell-based, Ovis aries, Erythrocyte. The method in brief:
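Red blood cells exposed to compound at 200 μM, with percent cell lysis recorded.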

Series [12] relates to Acinetobacter baumannii. Nature of the series: Potentiation of colistin-induced antibacterial activity against Acinetobacter baumannii 4106 assessed as reduction in colistin MIC at 5 uM incubated for 16 hrs by broth microdilution method (reference value: 1024 ug/ml). It is filed as functional. The note with it: Acinetobacter baumannii, 4106, 16 h.

Usually MIC stands for the least concentration at which growth counts as inhibited. What is called CC50 is the concentration giving 50% cytotoxicity.

In the case of `O=C(NCCc1c[nH]c2ccc(Br)cc12)Nc1cc(Cl)c(Br)c(Cl)c1`, the minimal inhibitory concentration (MIC) with Acinetobacter baumannii [1] was at most 0.5 µg/mL; in the series with Klebsiella pneumoniae [2] it was 4 µg/mL; in the series on Klebsiella pneumoniae [3], 0.5 µg/mL; in the series on Acinetobacter baumannii [4] it was 2 µg/mL; in the series with Klebsiella pneumoniae [6], at most 0.25 µg/mL; in the series with Klebsiella pneumoniae [7], 0.5 µg/mL. Besides, the values for the MIC in the series on Acinetobacter baumannii [9], with Klebsiella pneumoniae [10] and in the series on Acinetobacter baumannii [12] were 1 µg/mL, at most 0.25 µg/mL and 4 µg/mL, respectively. The result with Escherichia coli and in the series on Klebsiella pneumoniae [8] was Active. Also, in series [5], the 50% cytotoxic concentration (CC50) at 18 h worked out at 94.1 µM. Also, the hemolysis at 1 h, 200 µM in series [11] was under 2.5%.
